In PubChem BioAssay:
Calls of active or inactive are those of the source.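 Rule for the calls, unless noted: active = viability at or below 10% of carrier control in both of two separate runs; inconclusive = viability at or below 10% in only one of the two runs; inactive = the rest.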

Experiments:
[1] = SK-BR-3 cell growth inhibitors, pilot screen, 24 h, human (AID 572); conditions: SK-BR-3 viability, CellTiter-Glo luminescence, at 10 µM, stronger effect = lower value;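 note: compound exposure lasted between 18 and 24 h rather than exactly 24 h; 100% = carrier-treated control wells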
[2] = HUVEC growth inhibition – cell-based, human, primary screen (AID 575;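 active = viability at or below 30% in both replicate assays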;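 note: 100% = median of untreated cell wells with 0.1% DMSO on each plate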); conditions: HUVEC proliferation, CellTiter-Glo luminescence, 72 h; at 10 µM; stronger effect = lower value
Method in brief: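 Assay system: primary human umbilical vein endothelial cells / Buffer or medium: endothelial basal medium with 2% FBS plus growth supplements / Compound dosing: one dose, 10 µM final, 0.1% DMSO / Timing: 72 h treatment at 37 °C / Signal: CTG luminescence / Benchmarks: 32 DMSO-only cell-control wells (high), 32 MePR drug-control wells (low) per plate / Plate: collagen-coated 384-well format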

[3] = growth inhibitors of H69AR lung tumor, primary screen, human, duplicate replicates (AID 580;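 active = viability at or under a set limit in both replicates, limit being median viability minus 3 SD, cut at about 48% in these data, passing the limit was not always enough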;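 note: 100% = mean luminescence of untreated wells and 0% = no signal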); conditions: H69AR lung tumor cells viability, ATP luminescence, 72 h; at 10 µM; stronger effect = lower value
[4] = reversal of MRP1-mediated doxorubicin resistance, pilot screen, H69AR cells, doxorubicin co-treatment (AID 601;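 active = viability loss from added drug above about 55%, and viability with drug at most 40%, in both replicates, limit read from the data, passing the limit was not always enough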); conditions: CellTiter-Glo, 72 h, at 10 µM; for differential viability (reversal): stronger effect = higher value
[5] = 384-well plate pilot, post-Golgi transport modulator project, inhibition of yeast transport mutant growth (AID 636; in the data active = inhibition above about 31%); conditions: absorbance 615 nm, about 18 h, stronger effect = higher value
[6] = growth suppression of yeast trafficking mutant, preliminary HTS, modulators of trafficking downstream of Golgi apparatus project, 1536-format plate, OD 615 nm (AID 637; in the data active = inhibition above about 30%); conditions: yeast transport mutant growth, absorbance 615 nm, 18 h; stronger effect = higher value
[7] = H69AR cells + 2 uM doxorubicin, measured here: viability with 2 uM doxorubicin, stronger effect = lower value
[8] = H69AR cells, compound alone cytotoxicity

| Compound | viability [1] | viability [2] | viability [3] | differential viability (reversal) ([4]; H69AR cells + 2 uM doxorubicin) | viability [4, 7] | viability [4, 8] | inhibition [5] | inhibition [6] |
| --- | --- | --- | --- | --- | --- | --- | --- | --- |
| CCOc1ccccc1NC(=O)CN(C)S(=O)(=O)c1cccc2nsnc12 | 104% (inactive) | 91.1% (inactive) | 84% (inactive) | -1.12% (inactive) | 85.1% | 84% | -6.76% (inactive) | 0.73% (inactive) |
| CCOc1ccc(-c2cn(S(=O)(=O)c3cccc4nsnc34)nc2N)cc1 | 117% (inactive) | 94.8% (inactive) | 84.8% (inactive) | 3.21% (inactive) | 81.6% | 84.8% | 34.9% (active) | 31% (active) |
| COc1ccccc1-n1c(=O)c2c3c(sc2n2c(SC(C)C)nnc12)CCC3 | 104% (inactive) | 113% (inactive) | 86.2% (inactive) | 44.6% (inactive) | 41.7% | 86.2% | -0.14% (inactive) | 1.77% (inactive) |
| Cc1ccc(Cn2c(SCC(N)=O)nc3c2c(=O)n(C)c(=O)n3C)cc1 | 106% (inactive) | 86.9% (inactive) | 86.4% (inactive) | 3.46% (inactive) | 82.9% | 86.4% | -2.4% (inactive) | -6.55% (inactive) |
| CCCC(CCC)C(=O)NCCN1CCOCC1 | 118% (inactive) | 85% (inactive) | 96.8% (inactive) | 10.2% (inactive) | 86.6% | 96.8% | -2.34% (inactive) | 4.92% (inactive) |
| O=C(NCCCN1CCCC1=O)c1ccc2c(=O)n(Cc3ccco3)c(=S)[nH]c2c1 | 97% (inactive) | 105% (inactive) | 99.6% (inactive) | 7.89% (inactive) | 91.7% | 99.6% | 1.95% (inactive) | 10.5% (inactive) |
| O=C(CSc1nnc(-c2ccco2)n1-c1ccccc1)N1CCN(C(=O)c2ccco2)CC1 | 137% (inactive) | 80.3% (inactive) | 84.4% (inactive) | -1.54% (inactive) | 85.9% | 84.4% | -1.17% (inactive) | -0.82% (inactive) |
| Cc1ccc(-c2nnc(N3CCN(C(=O)CN4C(=O)c5ccccc5C4=O)CC3)c3ccccc23)cc1 | 84% (inactive) | 73% (inactive) | 94% (inactive) | -0.335% (inactive) | 94.3% | 94% | -1.23% (inactive) | -4.03% (inactive) |
| CC(CCc1ccccc1)NC(=O)CSc1nc(N)cc(N)n1 (configuration not stated) | 114% (inactive) | 96.6% (inactive) | 94.7% (inactive) | 4.75% (inactive) | 90% | 94.7% | -0.68% (inactive) | -1.45% (inactive) |
| CC(OC(=O)c1ccco1)C(=O)NCc1cccs1 (configuration not stated) | 119% (inactive) | 90.3% (inactive) | 97.4% (inactive) | -5.53% (inactive) | 103% | 97.4% | -4.25% (inactive) | -4.55% (inactive) |
| N#Cc1ccc(CSc2nnc(-c3ccccn3)n2-c2ccccc2)cc1 | 62% (inactive) | 93.5% (inactive) | 95.1% (inactive) | 6.06% (inactive) | 89.1% | 95.1% | -7.67% (inactive) | -1.09% (inactive) |
| CCOc1ccccc1NC(=O)CSc1nnc2c(CC)c(C)nc(N)n12 | 104% (inactive) | 113% (inactive) | 96.3% (inactive) | -3.08% (inactive) | 99.4% | 96.3% | -5.81% (inactive) | -0.91% (inactive) |
| CN(CCNC(=O)c1ccc(N2CCCC2=O)cc1)CCc1ccccc1 | 72% (inactive) | 99% (inactive) | 101% (inactive) | 8.74% (inactive) | 92.6% | 101% | -7.95% (inactive) | 4.36% (inactive) |
| COc1cccc(CC(=O)Nn2c(C)nc3ccccc3c2=O)c1 | 83% (inactive) | 115% (inactive) | 99.3% (inactive) | 11.8% (inactive) | 87.5% | 99.3% | -3.07% (inactive) | -5.27% (inactive) |
